For orientation: Cmax means the peak of the concentration-time curve. One may read the Tmax as the time from dosing to the highest level. What is called AUC(0-t) is the area under the concentration-time curve up to a stated or last time point. By EC50 is commonly meant the midpoint of the concentration-response curve.

1 compound from ChEMBL document CHEMBL1136933 (J Med Chem, 2009) can be followed below.

Series [1] concerns the target T1, Muscarinic acetylcholine receptor M5 (Homo sapiens) (UniProt P08912).
T1 sequence (whole entry): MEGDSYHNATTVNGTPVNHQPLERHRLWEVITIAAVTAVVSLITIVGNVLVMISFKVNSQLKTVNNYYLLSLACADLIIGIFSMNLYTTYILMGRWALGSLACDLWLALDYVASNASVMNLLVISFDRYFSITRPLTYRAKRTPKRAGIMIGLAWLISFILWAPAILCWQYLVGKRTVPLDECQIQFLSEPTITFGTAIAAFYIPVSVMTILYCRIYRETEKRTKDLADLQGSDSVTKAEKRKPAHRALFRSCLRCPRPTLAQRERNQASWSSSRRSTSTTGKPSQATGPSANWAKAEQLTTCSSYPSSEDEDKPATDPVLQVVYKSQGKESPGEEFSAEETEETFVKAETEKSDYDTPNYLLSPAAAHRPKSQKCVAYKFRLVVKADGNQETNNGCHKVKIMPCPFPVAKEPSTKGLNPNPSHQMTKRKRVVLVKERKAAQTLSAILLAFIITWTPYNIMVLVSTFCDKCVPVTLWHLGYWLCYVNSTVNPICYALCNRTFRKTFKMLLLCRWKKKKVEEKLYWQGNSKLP
Kind of series: Displacement of [3H]NMS from human muscarinic M5 receptor expressed in CHO cells coexpressing Gq protein up to 30 uM by scintillation counting. In kind it is cell-based. (In a radioligand displacement assay an active substance lowers the binding of a labelled ligand.)

Series [2] is described as follows: Cmax in Sprague-Dawley rat brain at 10 mg/kg, ip within 1 hr. It counts as ADME, organism-based. Details: dose 10 mg/kg, route intraperitoneal. The essentials:
(§1)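 Male Sprague-Dawley rats (225-250 g) dosed ip at 10 mg/kg as a 5 mg/ml micro-suspension in 10% Tween 80 in sterile water. Plasma and brain sampled at 0.5, 1, 3 and 6 h, three animals per time point. Quantified by protein precipitation and LC-MS/MS against an internal standard. Brain values corrected for residual blood. PK parameters derived by noncompartmental analysis.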

The nature of series [3]: Apparent oral volume of distribution in Sprague-Dawley rat plasma at 10 mg/kg, ip. In kind it is ADME, organism-based. Details: dose 10 mg/kg. The settings on record: read-out: Vc/F. The method, boiled down: as §1
For series [4], the system named is Plasma. Kind of series: Elimination half life in Sprague-Dawley rat plasma at 10 mg/kg, ip. It counts as ADME, organism-based. Details: dose 10 mg/kg, route intraperitoneal. The settings on record: in vivo. The essentials:
as §1

The target of series [5] is T1, Muscarinic acetylcholine receptor M5 (Homo sapiens). The series can be described thus: Activation of human muscarinic M5 receptor expressed in CHO cells coexpressing Gq protein assessed as increase in acetylcholine affinity at 30 uM by [3H]NMS competition binding assay relative to control. In kind it is cell-based.
Series [6] in a line: Tmax in Sprague-Dawley rat plasma at 10 mg/kg, ip. In kind it is ADME, organism-based. Details: dose 10 mg/kg, route intraperitoneal. The method, boiled down: as §1
In series [7] the target is T2, Muscarinic acetylcholine receptor M1 (Rattus norvegicus) (UniProt P08482).
T2 sequence (whole entry): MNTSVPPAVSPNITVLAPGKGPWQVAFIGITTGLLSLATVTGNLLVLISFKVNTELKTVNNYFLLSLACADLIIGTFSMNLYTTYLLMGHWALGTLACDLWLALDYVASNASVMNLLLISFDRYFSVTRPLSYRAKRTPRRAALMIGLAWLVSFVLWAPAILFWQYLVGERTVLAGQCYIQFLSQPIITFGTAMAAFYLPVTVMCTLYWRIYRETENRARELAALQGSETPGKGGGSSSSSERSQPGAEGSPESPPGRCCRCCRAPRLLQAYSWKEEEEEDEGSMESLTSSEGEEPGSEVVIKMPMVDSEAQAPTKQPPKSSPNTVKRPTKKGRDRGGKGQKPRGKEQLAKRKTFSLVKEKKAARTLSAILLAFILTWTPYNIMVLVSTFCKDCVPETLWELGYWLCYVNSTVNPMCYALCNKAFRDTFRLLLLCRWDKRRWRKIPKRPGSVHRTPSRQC
Kind of series: Activation of rat muscarinic M1 receptor expressed in CHO cells co-expressing Gq protein assessed as potentiation of acetylcholine-induced intracellular Ca2+ mobilization at 30 uM relative to acetylcholine. It counts as functional, cell-based.

Series [8] is described as follows: AUC (0 to 6 hrs) in Sprague-Dawley rat brain at 10 mg/kg, ip. It counts as ADME, organism-based. Details: time < 6 hr, dose 10 mg/kg, route intraperitoneal. The method, boiled down: as §1
In series [9] the target is Muscarinic acetylcholine receptor M3 (Homo sapiens, UniProt P20309). Kind of series: Activation of human muscarinic M3 receptor expressed in CHO cells coexpressing Gq protein assessed as potentiation of acetylcholine-induced intracellular Ca2+ mobilization. It counts as functional, cell-based. The method, boiled down:
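Calcium flux assay. Stable CHO lines were seeded at 5 × 10^4 cells/well (M1, M3, M5) or 6 × 10^4 cells/well (Gqi5 M2, M4) and grown overnight at 37 °C, 5% CO2. Cells were loaded 1 h at 37 °C with 2 µM Fluo-4 AM. […] At least three independent determinations, each in duplicate or more.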

A short description of series [10]: AUC (0 to 6 hrs) in Sprague-Dawley rat plasma at 10 mg/kg, ip. On the set-up: time < 6 hr, dose 10 mg/kg, route intraperitoneal. In kind it is ADME, organism-based. The essentials:
as §1

For series [11], the target named is T3, Muscarinic acetylcholine receptor M2 (Rattus norvegicus) (UniProt P10980).
T3 sequence (whole entry): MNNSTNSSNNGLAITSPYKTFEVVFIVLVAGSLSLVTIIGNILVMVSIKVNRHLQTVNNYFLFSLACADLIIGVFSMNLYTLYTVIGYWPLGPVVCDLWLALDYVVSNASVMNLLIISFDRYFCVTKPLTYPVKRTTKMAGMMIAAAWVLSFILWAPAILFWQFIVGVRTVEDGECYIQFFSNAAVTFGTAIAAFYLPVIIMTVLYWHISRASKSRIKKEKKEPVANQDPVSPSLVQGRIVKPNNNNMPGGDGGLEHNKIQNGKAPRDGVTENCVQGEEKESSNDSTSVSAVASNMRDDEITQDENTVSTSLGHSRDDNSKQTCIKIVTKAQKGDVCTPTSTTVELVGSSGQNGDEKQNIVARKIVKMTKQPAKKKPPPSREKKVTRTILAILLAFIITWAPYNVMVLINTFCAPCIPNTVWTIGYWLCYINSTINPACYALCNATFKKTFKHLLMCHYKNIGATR
The series can be described thus: Activation of rat muscarinic M2 receptor expressed in CHO cells coexpressing chimeric Gqi5 protein assessed as potentiation of acetylcholine-induced intracellular Ca2+ mobilization up to 30 uM. It counts as functional, cell-based.

Series [12] in a line: Elimination half life in Sprague-Dawley rat brain at 10 mg/kg, ip. Details: dose 10 mg/kg, route intraperitoneal. Particulars: read-out: beta t1/2 (converted). It counts as ADME, organism-based. The essentials: as §1
A short description of series [13]: Selectivity ratio of EC50 for rat muscarinic M1 receptor to EC50 for human muscarinic M5 receptor.
Series [14] is described as follows: Selectivity ratio of EC50 for rat muscarinic M2 receptor to EC50 for human muscarinic M5 receptor.
In series [15] the target is T1, Muscarinic acetylcholine receptor M5 (Homo sapiens). The series can be described thus: Intrinsic activity at human muscarinic M5 receptor expressed in CHO cells coexpressing Gq protein up to 30 uM by calcium mobilization assay in absence of acetylcholine. In kind it is functional, cell-based. Background: A change in cytosolic calcium serves as a functional read-out for many receptors and channels.

The nature of series [16]: Tmax in Sprague-Dawley rat brain at 10 mg/kg, ip. In kind it is ADME, organism-based. On the set-up: dose 10 mg/kg, route intraperitoneal. The essentials: as §1

Activity calls are given as the source filed them. The calls are words filed in the database; no cut-off is given here. Some results are limits rather than exact numbers.

Muscarinic acetylcholine receptor M3, sequence (P20309 whole entry): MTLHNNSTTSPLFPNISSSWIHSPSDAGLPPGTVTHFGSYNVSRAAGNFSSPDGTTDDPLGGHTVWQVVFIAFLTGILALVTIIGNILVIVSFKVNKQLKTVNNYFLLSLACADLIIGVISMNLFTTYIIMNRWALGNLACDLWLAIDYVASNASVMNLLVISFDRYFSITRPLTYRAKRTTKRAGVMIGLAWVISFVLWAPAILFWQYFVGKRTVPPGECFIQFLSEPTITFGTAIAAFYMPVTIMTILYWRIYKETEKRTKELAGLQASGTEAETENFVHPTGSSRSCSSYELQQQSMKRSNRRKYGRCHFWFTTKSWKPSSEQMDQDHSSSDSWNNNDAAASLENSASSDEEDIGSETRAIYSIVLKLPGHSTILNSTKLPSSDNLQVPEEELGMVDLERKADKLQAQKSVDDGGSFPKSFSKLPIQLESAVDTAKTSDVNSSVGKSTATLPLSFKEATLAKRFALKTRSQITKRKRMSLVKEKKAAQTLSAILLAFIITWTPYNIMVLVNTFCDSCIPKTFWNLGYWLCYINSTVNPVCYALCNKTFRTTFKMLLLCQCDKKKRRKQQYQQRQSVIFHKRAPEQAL

As for `COc1ccc(CN2C(=O)C(=O)c3cc(OC(F)(F)F)ccc32)cc1`, the outcome in [1], in series [11] and in series [15] was inactive. Besides, the Cmax in series [2] turned out to be 43.1 ng/mL. Further, the Vd/F in series [3] was 59.6 L/kg. Also, in series [4], the “beta t1/2” value was 4.7 h. Moreover, the fold change (FC) in [5] was 10. The time of peak concentration (Tmax) turned out to be 1 h in [6] and 0.5 h in [16]. For the same compound, the %max in series [7] was 12.7%. Besides, the AUC(0-t) at 6 h in series [8] was determined as 159 ng·h/mL; in [10], 621 ng·h/mL. In addition, the EC50 in [9] is > 30 µM. Also, the half-life in [12] is 3.69 h. The Ratio EC50 in series [13] and in [14] was > 30 throughout.
